From ChEMBL document CHEMBL1133321, “Synthesis of conformationally constrained analogues of KN62, a potent antagonist of the P2X7-receptor” (Bioorg Med Chem Lett, 2000) come the findings set out here.

SMILES strings stand for the structures.

Experiment [1] in a line: Inhibition of ATP-stimulated [Ca2+] influx into macrophages loaded with fluorescent indicator fura-2-acetoxymethyl at 500 nM concentration of compound. In kind it is functional. The conditions noted are these: Homo sapiens. Put shortly:
(§1)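 Washed human macrophage cells (10⁶/mL) in HEPES-buffered saline were loaded with fura-2 acetoxymethyl ester for 20 min at 37 °C in the dark, in a stirred cuvette. Cells were preincubated with compound at the stated single concentration for 5 min at 37 °C before ATP stimulation. Ca²⁺ influx was read as the 340:380 nm excitation ratio at 500 nm emission, as percent inhibition. Three repeats.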

Experiment [2] in a line: Inhibition of ATP-stimulated [Ca2+] influx into macrophages loaded with fluorescent indicator fura-2-acetoxymethyl at 1000 nM concentration of compound. Format: functional. The conditions noted are these: Homo sapiens.
A short description of experiment [3]: Inhibition of ATP-stimulated [Ca2+] influx into macrophages loaded with fluorescent indicator fura-2-acetoxymethyl at 50 nM concentration of compound. Format: functional. The conditions noted are these: Homo sapiens. In outline:
as §1

The target of a further experiment is T1, P2X purinoceptor 7 (Homo sapiens, UniProt Q99572).
T1 sequence (Q99572 whole entry): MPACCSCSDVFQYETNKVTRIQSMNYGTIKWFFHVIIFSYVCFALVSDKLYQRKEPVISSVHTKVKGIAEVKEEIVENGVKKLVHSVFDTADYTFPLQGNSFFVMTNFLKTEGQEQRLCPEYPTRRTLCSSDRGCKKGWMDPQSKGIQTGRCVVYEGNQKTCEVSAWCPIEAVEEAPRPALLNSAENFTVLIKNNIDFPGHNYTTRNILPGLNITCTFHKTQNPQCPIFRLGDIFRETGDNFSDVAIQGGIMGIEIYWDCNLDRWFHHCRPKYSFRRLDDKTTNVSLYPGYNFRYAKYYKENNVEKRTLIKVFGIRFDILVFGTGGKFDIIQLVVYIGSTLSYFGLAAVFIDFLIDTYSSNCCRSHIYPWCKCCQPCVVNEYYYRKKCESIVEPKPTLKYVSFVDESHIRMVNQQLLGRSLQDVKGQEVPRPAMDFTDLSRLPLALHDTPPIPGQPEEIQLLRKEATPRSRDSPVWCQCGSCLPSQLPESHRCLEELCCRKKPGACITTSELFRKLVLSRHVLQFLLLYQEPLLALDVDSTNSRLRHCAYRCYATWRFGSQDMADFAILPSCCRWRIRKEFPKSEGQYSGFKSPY
Nature of the experiment: Inhibitory concentration was evaluated against P2X purinoceptor 7. In outline: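 Human macrophage cells (10⁶/mL, washed, in HEPES-buffered saline) were fura-2-AM loaded for 20 min at 37 °C in the dark. Compounds (25–500 nM) were preincubated 5 min at 37 °C before ATP-stimulated Ca²⁺ influx was measured fluorimetrically (340:380 nm excitation ratio, 500 nm emission). IC50 is the mean from dose-response curves of at least three experiments.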

For orientation: inhibition means the share of the control response that was lost under treatment. `O=C([C@@H]1Cc2ccc(OS(=O)(=O)c3cccc4cnccc34)cc2CN1S(=O)(=O)c1cccc2cnccc12)N1CCN(c2ccccc2)CC1` gave an inhibition at 0.5 µM in experiment [1] of 34.5%. At 1 µM the inhibition in experiment [2] was 25.8%. In experiment [3], this compound displayed an inhibition at 0.05 µM of 1.66%.

Usually IC50 stands for the midpoint of a concentration-inhibition curve. Consider `CN([C@@H](Cc1ccc(OS(=O)(=O)c2cccc3cnccc23)cc1)C(=O)N1CCN(c2ccccc2)CC1)S(=O)(=O)c1cccc2cnccc12`, for which the inhibition at 0.5 µM in experiment [1] turned out to be 100%. Moreover, inhibition at P2X purinoceptor 7 was half-maximal at 13.4 nM (IC50). This compound also had an inhibition at 1 µM in experiment [2] of 100%. Further, the inhibition at 0.05 µM in experiment [3] came out at 94.4%.

With `O=C([C@@H]1Cc2ccc(OS(=O)(=O)c3cccc4cccnc34)cc2CN1S(=O)(=O)c1cccc2cccnc12)N1CCN(c2ccccc2)CC1`, the inhibition at 0.5 µM in experiment [1] came out at 3.4%. Moreover, the inhibition at 1 µM in experiment [2] is 0%. This compound also gave an inhibition at 0.05 µM in experiment [3] of 6.9%.

`O=C([C@@H]1Cc2ccc(OS(=O)(=O)c3cccc4ccccc34)cc2CN1S(=O)(=O)c1cccc2ccccc12)N1CCN(c2ccccc2)CC1`: 0.5 µM produced 0% inhibition in experiment [1]. Also, the inhibition at 1 µM in experiment [2] worked out at 0%. For the same compound, the inhibition at 0.05 µM in experiment [3] turned out to be 0%.

In turn, `O=C([C@@H]1Cc2ccc(OS(=O)(=O)c3cccc4ncccc34)cc2CN1S(=O)(=O)c1cccc2ncccc12)N1CCN(c2ccccc2)CC1` showed an inhibition at 0.5 µM in experiment [1] of 72.4%. This compound also displayed an inhibition at 1 µM in experiment [2] of 66%. In experiment [3], this compound yielded an inhibition at 0.05 µM of 59%.
